Assay results gathered from unrelated publications.
KIT V559D: Mast/stem cell growth factor receptor Kit (KIT, Homo sapiens, UniProt P10721, V559D)
KIT: Mast/stem cell growth factor receptor Kit (KIT, Homo sapiens, UniProt P10721)
KIT L576P: Mast/stem cell growth factor receptor Kit (KIT, Homo sapiens, UniProt P10721, L576P)
KIT autoinhibited: Mast/stem cell growth factor receptor Kit, autoinhibited (KIT, Homo sapiens, UniProt P10721)
KIT D816H: Mast/stem cell growth factor receptor Kit (KIT, Homo sapiens, UniProt P10721, D816H)
KIT T670I/V559D: Mast/stem cell growth factor receptor Kit (KIT, Homo sapiens, UniProt P10721, T670I/V559D)
KIT A829P: Mast/stem cell growth factor receptor Kit (KIT, Homo sapiens, UniProt P10721, A829P)

Structure (SMILES) | target | test | conditions | remaining binding
O=C(c1ccc(Nc2ncc(Cl)c(-c3ccc(Cl)s3)n2)cc1)N1CCC(N2CCCC2)CC1 | KIT V559D | binding, competition with immobilised ligand | 1 µM | 0.05%
COc1cnc(Nc2cccc(S(N)(=O)=O)c2)nc1N1CCN(c2ccccc2)C(=O)C1 | KIT V559D | binding, competition with immobilised ligand | 1 µM | 98%
NS(=O)(=O)c1cc(NC(=O)Cc2ccccc2)ccc1Oc1cccc(Cl)c1 | KIT | cell-free assay, competition with immobilised ligand | 1 µM | 89%
CN(C)c1nccc(-c2cnn3ncccc23)n1 | KIT L576P | binding | 1 µM | 100%
O=C(NCCCN1CCOCC1)c1ccc(Nc2ncc(Cl)c(-c3ccc(Cl)s3)n2)cc1 | KIT autoinhibited | binding, competition with immobilised ligand | 1 µM | 31%
Cc1cc(NC(=O)c2cccc(S(F)(F)(F)(F)F)c2)cc(-n2ccn3nc(-c4cccnc4)cc23)c1 | KIT | cell-free assay, competition with immobilised ligand | 1 µM | 89.5%
O=C(Nc1c[nH]nc1C(=O)NC1CCNCC1)c1cc(F)cc(F)c1 | KIT D816H | binding, competition with immobilised ligand | 1 µM | 100%
Cc1cc(C)c(-n2ccn3nc(-c4cccnc4)cc23)cc1NC(=O)c1cc(C#N)cc(S(F)(F)(F)(F)F)c1 | KIT D816H | cell-free assay, competition with immobilised ligand | 0.1 µM | 81.8%
O=C(c1ccc(Nc2ncc(Cl)c(-c3cc4ccccc4s3)n2)cc1)N1CCC(N2CCCC2)CC1 | KIT D816H | binding, competition with immobilised ligand | 1 µM | 22%
Cc1c(NC(=O)c2cc(C(N)=O)nc3cc(F)ccc23)c(C(F)(F)F)nn1Cc1ccc(C(C)(C)C)cc1 | KIT L576P | cell-free assay, competition with immobilised ligand | 1 µM | 95%
C[C@H]1CCN(c2nccc(-c3cnn4ncccc34)n2)C1 | KIT autoinhibited | binding | 1 µM | 73%
O=C(c1ccc(Nc2nccc(-c3cc4ccccc4s3)n2)cc1)N1CCC(N2CCCC2)CC1 | KIT | binding, competition with immobilised ligand | 1 µM | 53%
N[C@H]1CCN(c2nccc(-c3cnn4ncccc34)n2)C1 | Mast/stem cell growth factor receptor Kit (KIT, Homo sapiens, UniProt P10721, D816V) | binding | 1 µM | 87%
NS(=O)(=O)c1cc(NC(=O)C2(c3ccccc3Cl)CC2)ccc1Oc1cccc(Cl)c1 | KIT T670I/V559D | cell-free assay, competition with immobilised ligand | 1 µM | 85%
C[C@@H](c1ccc(-n2cnc3c(N)ncnc32)cc1)N1CCc2nn(C)c(Cc3ccccc3)c2C1=O | KIT autoinhibited | binding, competition with immobilised ligand | 0.1 µM | 97%
CN(CCCC(F)(F)F)c1nccc(-c2cnn3ncccc23)n1 | KIT T670I/V559D | binding | 1 µM | 100%
c1cncc(-c2cccc(Nc3nccc(NC4CCCCC4)n3)c2)c1 | KIT V559D | binding, competition with immobilised ligand | 10 µM | 1.2%
CC1CCCN1c1nccc(-c2cnn3ncccc23)n1 (centres unmarked) | KIT A829P | binding | 1 µM | 89%
CCN1CCN(Cc2ccc(C(=O)Nc3ccc(C)c(Oc4ccc5c(c4)CC(=O)N5)c3)cc2C(F)(F)F)CC1 | KIT L576P | binding, competition with immobilised ligand | 1 µM | 2.9%
CNC(=O)[C@@H]1CC[C@@H](n2c(-c3ccc4cnccc4c3)nc3ccc(C(=O)NCc4cccc(C(N)=O)c4)cc32)C1 | KIT D816H | binding, competition with immobilised ligand | 1 µM | 100%
CN(C)c1ncc(F)c(-c2cnn3ncccc23)n1 | KIT D816H | binding | 1 µM | 72%
O=c1nc(-c2ccccn2)sc2ccccc12 | KIT A829P | binding, competition with immobilised ligand | 1 µM | 100%
COc1ncc2cc3ccccc3nc2c1C#N | KIT | cell-free assay, competition with immobilised ligand | 5 µM | 92%
